Assay [1] has as its system P. falciparum 3D7 parasites. The experiment in a line: P. falciparum 3D7 asexual-stage parasite LDH viability assay. The format is cell-based, Plasmodium falciparum. Conditions: for EC50: Plasmodium falciparum, 3D7, 72 h, read-out: Control compound activity against 3D7 parasites, EC50, 3D7, LDH assay, 72 h, value (SD).
The test system of assay [2] is Pf Dd2 parental line. Briefly: 3H-hypoxanthine 72 h assay, Dd2 parental line. The class given is cell-based. The settings on record: Plasmodium falciparum, DD2, read-out: Pf Dd2 EC50, Dd2 parental line, 3H-hypoxanthine 72 h; average of two experiments.
The subject of assay [3] is Pf SB1-A6 strain with a CNV (∼2-fold) and a C276F mutation in DHODH. The experiment in a line: SB1-A6 asexual-stage assay. The format is cell-based. Conditions: Plasmodium falciparum, 72 h, read-out: SB1-A6 EC50. Put shortly:
(§1)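 Parasites were sorbitol-synchronised one cycle before setup. Ring stages at 0.5% parasitemia and 2% hematocrit were plated onto twofold compound dilutions and incubated at 37 °C for 72 h. Cells were fixed in 0.25% glutaraldehyde (RT, 30 min), stained with 2.5× SYBR Green (37 °C, 30 min) and counted by flow cytometry. EC50 is the average of three independent experiments.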

In assay [4] the test system is mitochondrial electron transport chain of P. falciparum 3D7 asexual parasites. Briefly: ETC biosensor / oxygen consumption rate. Conditions: compounds at 5 μM, malate as the energy source. The format is cell-based, Plasmodium falciparum. The method in brief:
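Magnet-purified trophozoite-infected RBCs were saponin-released (0.05%, 37 °C, 3 min) and washed. Parasites were suspended in MAS buffer with 25 mM malate and 0.002% digitonin and seeded at 5 × 10^6 per Cell-Tak-coated well (800g, 10 min). Seahorse XFe96 OCR was read at baseline, after test compound (5 μM final), after TMPD (0.2 mM) with ascorbate (2 mM), then after NaN3 (10 mM). Each cycle was 20 s mix, 1 min wait, 2.5 min measure.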

Assay [5] deals with Pf Dd2 expressing ScDHODH. Briefly: ScDHODH asexual-stage assay. Conditions: Plasmodium falciparum, DD2, 72 h, read-out: Dd2 ScDHODH EC50. The class given is cell-based. The method in brief:
as §1

Assay [6] deals with P. berghei ANKA parasites expressing GFP. The experiment in a line: Peter's 4 day P. berghei mouse model. The format is in vivo. Conditions: 10 mg/kg. Put shortly: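 Swiss mice (four per group) were infected IV with 1 × 10^7 P. berghei ANKA GFPcon-infected erythrocytes from donor mice. Dosing was oral once daily for 4 days, starting 2 h post-infection: test compound at 20 mg/kg in 20% DMSO/60% propylene glycol/20% water, or chloroquine at 10 mg/kg in water. Day-4 parasitemia was measured as GFP+ cells per 100,000 events and by Giemsa smears, with reduction calculated against vehicle.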

The mark [7] stands for this setting: 3D7 parasite EC50 compared to 17.

Here are results for 14 compounds from PMC10012268 (ACS Infectious Diseases, 2023).

In the case of `CCn1cc(-c2nc(C)no2)c(=O)c2cc(F)c(N3CCC(c4ccccc4)CC3)cc21` [Compound 40, 1-Ethyl-6-fluoro-3-(3-methyl-1,2,4-oxadiazol-5-yl)-7-(4-phenyl-1-piperidyl)quinolin-4-one], in assay [1] (setting [7]), the “fold less active/potent than 17” value is 2 fold.

The term EC50 denotes the concentration needed to bring the measured effect to its halfway point. Consider `Cc1cc(Nc2ccc(S(F)(F)(F)(F)F)cc2)n2nc(C(C)(F)F)nc2n1` [DSM265, reference compound], for which the EC50 is 24 nM in assay [2], greater than 10000 nM in assay [3] and greater than 10000 nM in assay [5]. Besides, the “effect on malate-dependent oxygen consumption rate (OCR)” value in assay [4] was “had no effect”.

Consider `CCN(CC)CCCC(C)Nc1ccnc2cc(Cl)ccc12` (stereo not drawn) [CQ, chloroquine, reference compound], for which the EC50 in assay [1] is 35 nM. In addition, the “% parasitemia” value in assay [6] (average for four mice on day 4) stood at 0.02%. Besides, the “% reduction in parasitemia” value in assay [6] (versus the vehicle control, four mice, day 4) stood at 99.8%.

As for `CC1(C)c2nc(-c3ccc(F)cc3)c(Nc3ccc(F)cc3)n2CCN1C(=O)CN` [KAF156], the EC50 in assay [2] is 8 nM.

Take `C[C@H]1[C@H](OC(=O)CCC(=O)O)O[C@@H]2O[C@@]3(C)CC[C@H]4[C@H](C)CC[C@@H]1[C@@]24OO3` [artesunate, reference compound]: the EC50 in assay [1] turned out to be 8 nM.

Regarding `CCn1cc(-c2nc(C)no2)c(=O)c2cc(F)c(N3CCN(C(C)=O)CC3)cc21` [Compound 33, 7-(4-Acetylpiperazin-1-yl)-1-ethyl-6-fluoro-3-(3-methyl-1,2,4-oxadiazol-5-yl)quinolin-4-one], in assay [4], the “effect on malate-dependent oxygen consumption rate (OCR)” value is listed as “does not affect the OCR”.

Turning to `CCCC1CCN(c2cc3c(cc2F)c(=O)c(-c2nc(C)no2)cn3CC)CC1` [Compound 38, 1-Ethyl-6-fluoro-3-(3-methyl-1,2,4-oxadiazol-5-yl)-7-(4-propyl-1-piperidyl)quinolin-4-one], the “fold more potent than 17” value in assay [1] (setting [7]) was determined as 2 fold.

For `CCn1cc(-c2nc(C)no2)c(=O)c2cc(F)c(N3CCC(C(C)C)CC3)cc21` [Compound 39, 1-Ethyl-6-fluoro-7-(4-isopropyl-1-piperidyl)-3-(3-methyl-1,2,4-oxadiazol-5-yl)quinolin-4-one], the “fold less active/potent than 17” value in assay [1] (setting [7]) is reported as 2 fold.

Consider `O=C(NCCN1CCCC1)c1cc(-c2ccc(CN3CCOCC3)cc2)nc2ccc(F)cc12` [DDD107498], for which the EC50 in assay [2] came out at 0.4 nM.

With `O=C1C(O)=C([C@H]2CC[C@H](c3ccc(Cl)cc3)CC2)C(=O)c2ccccc21` [ATQ, atovaquone, reference compound], the figures for the EC50 in assay [2], in assay [3] and in assay [5] were 1 nM, greater than 10000 nM and greater than 10000 nM, respectively.

Regarding `CS(=O)(=O)c1ccc(-c2cnc(N)c(-c3ccc(C(F)(F)F)nc3)c2)cc1` [MMV048], the EC50 in assay [2] was found to be 16 nM.

For `CCn1cc(-c2nc(C)no2)c(=O)c2cc(F)c(N3CCCC(C)C3)cc21` (stereo not drawn) [Compound 34, 1-Ethyl-6-fluoro-3-(3-methyl-1,2,4-oxadiazol-5-yl)-7-(3-methyl-1-piperidyl)quinolin-4-one], the “fold less active/potent than 17” value in assay [1] (setting [7]) is given as 5 fold.

With `CCNC(=O)c1cn(CC)c2cc(N3CCC(C)CC3)c(F)cc2c1=O` [Compound 23, N,1-Diethyl-6-fluoro-7-(4-methyl-1-piperidyl)-4-oxo-quinoline-3-carboxamide], the “fold less active/potent than 17” value in assay [1] (setting [7]) is listed as “approximately 20 fold”.

`CCn1cc(-c2nc(C)no2)c(=O)c2cc(F)c(N3CCC(CN4CCOCC4)CC3)cc21` [Compound 42, 1-Ethyl-6-fluoro-3-(3-methyl-1,2,4-oxadiazol-5-yl)-7-[4-(morpholinomethyl)-1-piperidyl]quinolin-4-one]: the “fold less active than the benzyl analog 41” value in assay [1] (3D7 parasite EC50 compared to 41) is 30 fold.
